Data taken from ChEMBL document CHEMBL4715833, “Design, synthesis, in-vitro, in-vivo and in-silico studies of pyrrolidine-2,5-dione derivatives as multitarget anti-inflammatory agents” (Eur J Med Chem, 2020).
Where a name gives a salt, the structure may show the parent alone.

Tests used:
[1] = biological target: T1, Prostaglandin G/H synthase 1 (Ovis aries, UniProt P05979); test: Inhibition of sheep COX1 using arachidonic acid as substrate preincubated for 5 mins followed by substrate addition and measured after 5 mins by UV-visible spectrophotometric method
T1 sequence (P05979 whole entry): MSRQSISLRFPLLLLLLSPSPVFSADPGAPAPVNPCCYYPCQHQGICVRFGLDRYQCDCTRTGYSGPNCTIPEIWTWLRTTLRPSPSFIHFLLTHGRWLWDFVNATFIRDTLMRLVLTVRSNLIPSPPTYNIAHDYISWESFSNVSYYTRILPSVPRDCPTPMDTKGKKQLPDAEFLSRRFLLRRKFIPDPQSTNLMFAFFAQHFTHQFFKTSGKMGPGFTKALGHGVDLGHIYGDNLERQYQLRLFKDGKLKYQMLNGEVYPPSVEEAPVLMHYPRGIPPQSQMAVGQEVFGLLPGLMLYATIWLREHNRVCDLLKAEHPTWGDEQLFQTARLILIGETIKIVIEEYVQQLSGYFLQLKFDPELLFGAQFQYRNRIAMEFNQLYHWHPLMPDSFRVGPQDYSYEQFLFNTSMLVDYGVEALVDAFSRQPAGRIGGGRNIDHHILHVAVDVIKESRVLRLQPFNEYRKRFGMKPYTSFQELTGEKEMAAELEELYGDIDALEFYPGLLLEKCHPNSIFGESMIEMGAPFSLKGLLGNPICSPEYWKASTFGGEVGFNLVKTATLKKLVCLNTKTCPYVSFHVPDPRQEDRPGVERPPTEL
How it was run: (§1)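 Enzymes activated for 5 min on ice with cofactor solution of 0.9 mM glutathione, hematin and 0.24 mM TMPD in 0.1 M Tris-HCl pH 8.0; COX-2 at 300 units/ml. Reaction started with 30 mM arachidonic acid stock, run 5 min, absorbance read at 570 nm. IC50 taken from inhibition-vs-concentration plots as means of three determinations. SI = IC50(COX-1)/IC50(COX-2).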

Homo sapiens = species: Homo sapiens; test: Selectivity index, ratio of IC50 for sheep COX1 to IC50 for recombinant human COX2 expressed in baculovirus infected Sf21 cells; how it was run: as §1
[2] = biological target: T2, Polyunsaturated fatty acid 5-lipoxygenase (Homo sapiens, UniProt P09917); test: Inhibition of recombinant human 5LOX expressed in baculovirus infected Sf insect cells using linoleic acid as substrate preincubated for 5 mins followed by substrate addition
T2 sequence (P09917 whole entry): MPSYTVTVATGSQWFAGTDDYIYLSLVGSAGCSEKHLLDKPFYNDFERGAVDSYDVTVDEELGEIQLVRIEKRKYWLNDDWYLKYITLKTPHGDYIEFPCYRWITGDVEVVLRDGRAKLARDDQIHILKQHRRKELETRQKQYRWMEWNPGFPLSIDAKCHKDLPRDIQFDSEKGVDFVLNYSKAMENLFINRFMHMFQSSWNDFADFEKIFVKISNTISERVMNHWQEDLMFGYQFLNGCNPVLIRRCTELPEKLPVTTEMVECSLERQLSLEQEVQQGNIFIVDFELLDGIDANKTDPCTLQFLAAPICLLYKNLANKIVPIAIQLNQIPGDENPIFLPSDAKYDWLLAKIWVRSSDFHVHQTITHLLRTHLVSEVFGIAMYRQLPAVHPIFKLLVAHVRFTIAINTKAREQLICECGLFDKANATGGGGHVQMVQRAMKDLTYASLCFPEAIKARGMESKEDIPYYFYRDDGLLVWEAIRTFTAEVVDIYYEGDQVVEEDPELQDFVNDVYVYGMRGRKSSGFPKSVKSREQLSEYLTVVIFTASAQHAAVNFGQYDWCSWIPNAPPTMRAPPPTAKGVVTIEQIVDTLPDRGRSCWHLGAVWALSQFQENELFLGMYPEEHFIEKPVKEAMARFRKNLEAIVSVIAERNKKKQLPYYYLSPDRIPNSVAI

[3] = Inhibition of trypsin (unknown origin) using casein as substrate preincubated for 5 mins followed by substrate addition and measured after 20 mins; design: species or system Homo sapiens
How it was run: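 Trypsin 0.06 mg/ml in 20 mM Tris-HCl pH 7.4 with compound at 31.25–1000 µg/ml, 5 min at 37 °C. 0.8% (w/v) casein added, 20 min further, stopped with 70% perchloric acid. After centrifugation, supernatant absorbance read at 217 nm against buffer blank. % inhibition against control; IC50 from plot; three runs.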

Mus musculus [4] = test: Antiinflammatory activity against carrageenan-induced paw edema in Swiss mouse assessed as inhibition of paw edema at 100 mg/kg administered 30 mins prior to carrageenan challenge and measured after 1 hr by […]-method (reference value: 7.66 +/- 3.753%); format: functional; conditions: 1.5 h, time 90 min
Mus musculus [5] = test: Antiinflammatory activity against carrageenan-induced paw edema in Swiss mouse assessed as inhibition of paw edema at 100 mg/kg administered 30 mins prior to carrageenan challenge and measured after 2 hrs by […]-method (reference value: 7.39 +/- 2.475%); format: functional; conditions: time 2.5 hrs
Mus musculus [6] = test: Antiinflammatory activity against carrageenan-induced paw edema in Swiss mouse assessed as inhibition of paw edema at 100 mg/kg administered 30 mins prior to carrageenan challenge and measured after 3 hrs by […]-method (reference value: 11.41 +/- 3.069%); format: functional; conditions: time 3.5 hrs
Mus musculus [7] = test: Antiinflammatory activity against carrageenan-induced paw edema in Swiss mouse assessed as inhibition of paw edema at 100 mg/kg administered 30 mins prior to carrageenan challenge and measured after 4 hrs by […]-method (reference value: 14.46 +/- 1.568%); format: functional; conditions: time 4.5 hrs
Mus musculus [8] = test: Antiinflammatory activity against carrageenan-induced paw edema in Swiss mouse assessed as inhibition of paw edema at 100 mg/kg administered 30 mins prior to carrageenan challenge and measured after 5 hrs by […]-method (reference value: 7.31 +/- 3.204%); format: functional; conditions: time 5.5 hrs
Mus musculus [9] = test: Antiinflammatory activity in leukotriene-induced paw edema in Balb/c mouse assessed as inhibition of paw edema at 25 mg/kg, ip administered 1 hr prior to leukotriene challenge and measured after 3 hrs relative to control; format: functional
How it was run: (§2)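 BALB/c mice of either sex (30–35 g), 8 per group, dosed i.p. with 10% DMSO, reference drug or compound (100 mg/kg). After 1 h, subplantar irritant: PGE2 0.01 µg/ml, bradykinin 20 µg/ml, histamine 0.1 ml of 1 mg/ml, or leukotriene 10 µg/ml.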

[10] = Antiinflammatory activity assessed as inhibition of heat-induced albumin denaturation preincubated for 20 mins followed by heating at 51 degC and measured after 3 mins by UV-vis spectrophotometric method
Mus musculus [11] = test: Antiinflammatory activity in PGE2-induced paw edema in Balb/c mouse assessed as inhibition of paw edema at 50 mg/kg, ip administered 1 hr prior to PGE2 challenge and measured up to 5 hrs relative to control; format: functional; conditions: time 2-6 hrs; how it was run: as §2
Mus musculus [12] = test: Antiinflammatory activity in histamine-induced paw edema in Balb/c mouse assessed as inhibition of paw edema at 1 mg/kg, ip administered 1 hr prior to histamine challenge and measured after 1 hr relative to control; format: functional; conditions: time 2 hrs; how it was run: as §2

Structure (SMILES) | IC50 [1] [µM] | IC50 [2] [µM] | IC50 [3] [µM] | Ratio IC50 (Homo sapiens) | further results
CC(=O)CC1CC(=O)N(c2ccccc2)C1=O (centres undefined) | 33.3 | 62.4 | 151 | 0.52 | 
CC(=O)Oc1ccccc1C(=O)O [ASPIRIN] |  |  |  |  | inhibition in vivo at 100 mg/kg (Mus musculus [4]): 47.5%; inhibition in vivo at 100 mg/kg (Mus musculus [5]): 54.6%; inhibition in vivo at 100 mg/kg (Mus musculus [6]): 53.3%; inhibition in vivo at 100 mg/kg (Mus musculus [7]): 56.9%; inhibition in vivo at 100 mg/kg (Mus musculus [8]): 57.6%; inhibition in vivo at 25 mg/kg (Mus musculus [9]): 77.4%
O=C(O)Cc1ccccc1Nc1c(Cl)cccc1Cl [DICLOFENAC] |  |  | 42.7 |  | 
CC1CCC(=O)C(C2CC(=O)N(Cc3ccccc3)C2=O)C1 (centres undefined) | 51.5 | 56.2 | 63.5 | 2.35 | 
COc1ccc(C(=O)CC2CC(=O)N(c3ccc(S(N)(=O)=O)cc3)C2=O)cc1 (centres undefined) | 39.2 | 4.74 | 14.9 | 18.7 | IC50 [10]: 24.9 µM
Cc1ccc(-c2cc(C(F)(F)F)nn2-c2ccc(S(N)(=O)=O)cc2)cc1 [CELECOXIB] |  |  |  |  | inhibition in vivo at 50 mg/kg (Mus musculus [11]): 65.9%
CC(=O)C(C)(C)C1CC(=O)N(c2ccccc2)C1=O (centres undefined) | 39.3 | 53.4 | 88.7 | 0.73 | 
CN(C)CCC(c1ccc(Cl)cc1)c1ccccn1 (centres undefined) [CHLORPHENIRAMINE MALEATE] |  |  |  |  | inhibition in vivo at 1 mg/kg (Mus musculus [12]): 71.8%

More lines, main results first:

IC50 [1] [µM] | IC50 [2] [µM] | IC50 [3] [µM] | Structure (SMILES) | Ratio IC50 (Homo sapiens) | further results
48.9 | 26.8 | 117 | O=C1CCOCC1C1CC(=O)N(c2ccccc2)C1=O (centres undefined) | 0.86 | 
49.1 | 16.1 |  | NS(=O)(=O)c1ccc(N2C(=O)CC(C3CCCCCC3=O)C2=O)cc1 (centres undefined) | 2.36 | 
65.6 | 78.3 | 66.3 | O=C1CCCCC1C1CC(=O)N(c2ccccc2)C1=O (centres undefined) | 1.45 | 
53 | 69.2 | 77.1 | CC1CCC(=O)C(C2CC(=O)N(c3ccccc3)C2=O)C1 (centres undefined) | 0.93 | 
43.7 | 0.81 | 13.4 | NS(=O)(=O)c1ccc(N2C(=O)CC(CC(=O)c3ccccn3)C2=O)cc1 (centres undefined) | 4.88 | 
48.7 | 5.29 | 45.6 | NS(=O)(=O)c1ccc(N2C(=O)CC(CC(=O)c3ccccc3)C2=O)cc1 (centres undefined) | 11.5 | 
65.6 | 18.4 | 63.1 | O=C1CCCCCC1C1CC(=O)N(c2ccccc2)C1=O (centres undefined) | 1.66 | 
186 | 130 | 99.9 | O=C1CCCCC1C1CC(=O)N(c2ccc(Br)cc2)C1=O (centres undefined) | 1.64 | 
43.4 | 21.3 |  | NS(=O)(=O)c1ccc(N2C(=O)CC(C3CCCCC3=O)C2=O)cc1 (centres undefined) | 2.04 | 
68.8 | 12.6 | 21.5 | NS(=O)(=O)c1ccc(N2C(=O)CC(CC(=O)c3ccc(Cl)cc3)C2=O)cc1 (centres undefined) | 10.9 | 
30.3 | 98.5 | 85.5 | O=C1CCCC1C1CC(=O)N(c2ccccc2)C1=O (centres undefined) | 0.58 | IC50 [10]: 97.2 µM
